A short description of data set [1]: Half-life in culture medium was determined. The class given is ADME. In short, it runs like this: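 Compound (stock 10 mg/mL in acetonitrile/H2O 1:1) added to RPMI containing 20% FCS and incubated at 37 °C for up to 2 days. Ethanol added to stop the reaction, then centrifugation and RP-HPLC of the supernatant. Half-life taken from least-squares linear regression of log inhibitor concentration versus time, at least five points.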

The nature of data set [2]: Half-life in human plasma was determined. The class given is ADME. In short, it runs like this:
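Compound incubated with human plasma (0.6 mL in 1.5 mL total) in 10 mM Tris-HCl pH 7.5 at 37 °C for up to 360 min. Ethanol added to stop the reaction, then centrifugation and RP-HPLC of the supernatant. Half-life taken from least-squares regression of log concentration versus time, minimum five points.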

Data set [3] has as its target Proteasome. In words: Inhibitory activity was evaluated against trypsin-like (proteasome) enzyme. The format is subcellular. In short, it runs like this: (§1)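 Proteasome partially purified from lymphoblastoid cell lines, affinity-purified and dialysed against 25 mM Tris-HCl pH 7.5. Enzyme untreated or pretreated with 0.01-20 µM compound, then incubated 30 min at 37 °C in activity buffer with fluorogenic substrate: Suc-LLVY-AMC for chymotrypsin-like, Boc-LRR-AMC for trypsin-like. Fluorescence read at ex 360/em 465 nm; IC50 derived.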

Data set [4] addresses Proteasome. As to the kind of experiment: Inhibitory activity was evaluated against chymotrypsin-like enzyme. The class given is subcellular. In short, it runs like this:
as §1

Data set [5] concerns Proteasome. In words: Inhibitory activity was evaluated against postacid PGPH active site. The format is subcellular. In short, it runs like this: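 Postacidic (PGPH) activity measured with Ac-YVAD-AMC on partially purified, affinity-purified lymphoblastoid proteasome in 25 mM Tris-HCl pH 7.5. Enzyme untreated or pretreated with 0.01-20 µM compound, then substrate added for 30 min at 37 °C in activity buffer. Fluorescence read at ex 360/em 465 nm; IC50 calculated.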

pIC50: −log10 of the molar value. Non-standard residues stand in square brackets, D forms with d. Residues, ends and D or L forms follow the SMILES beside them. ξ: configuration not given here. *: point of attachment. Fmoc = O=C(OCC1c2ccccc2-c2ccccc21)*; Cbz = O=C(OCc1ccccc1)*; ξNle = CCCCC(N)C(=O)O; NHBn = c1ccc(CN*)cc1

As to `CC(C)C[C@H](NC(=O)[C@H](CO)NC(=O)[C@@H](NC(=O)C1=CCCNC1)C(C)C)C(=O)NCc1ccccc1`, the half-life in data set [1] and in data set [2] was above 6 h in each case. Moreover, the negative-log IC50 (pIC50) in data set [3] was 5.67; in data set [4], 6.28; in data set [5], below 4.70.

On to `CC(C)C[C@H](NC(=O)[C@H](CO)NC(=O)[C@H](Cc1ccccc1)NC(=O)C1=CCCNC1)C(=O)NCc1ccccc1`, for which the half-life in data set [1] and in data set [2] was above 6 h throughout. Further, the pIC50 in data set [3] was 5.53; in data set [4], 5.91; in data set [5] it was below 4.70.

With `CC(C)C[C@H](NC(=O)OCc1ccccc1)C(=O)N[C@@H](CO)C(=O)N[C@@H](CC(C)C)C(=O)NCc1ccccc1` (HELM PEPTIDE1{[O=C(OCc1ccccc1)[*:2]].L.S.L.[c1ccc(CN[*:1])cc1]}$$$$V2.0), the pIC50 in data set [3] is 4.80; in data set [4], below 4.70; in data set [5], below 4.70.

Consider `CC(C)C[C@H](NC(=O)[C@H](CO)NC(=O)[C@@H]1CCCN1C(=O)OCC1c2ccccc2-c2ccccc21)C(=O)NCc1ccccc1` (HELM PEPTIDE1{[O=C(OCC1c2ccccc2-c2ccccc21)[*:2]].P.S.L.[c1ccc(CN[*:1])cc1]}$$$$V2.0), for which the pIC50 in data set [3], in data set [4] and in data set [5] was below 4.70 each time.

In the case of `CCCCC(NC(=O)OCc1ccccc1)C(=O)N[C@@H](CO)C(=O)N[C@@H](CC(C)C)C(=O)NCc1ccccc1` (stereo partly drawn) (Cbz-[ξNle]-Ser-Leu-NHBn), the pIC50 is 4.74 in data set [3], below 4.70 in data set [4] and below 4.70 in data set [5].

Regarding `CC(C)C[C@H](NC(=O)[C@H](CO)NC(=O)[C@H](C)NC(=O)OCC1c2ccccc2-c2ccccc21)C(=O)NCc1ccccc1` (HELM PEPTIDE1{[O=C(OCC1c2ccccc2-c2ccccc21)[*:2]].A.S.L.[c1ccc(CN[*:1])cc1]}$$$$V2.0), the pIC50 in data set [3], in data set [4] and in data set [5] was below 4.70 each time.

In the case of `CC(C)C[C@H](NC(=O)OCC1c2ccccc2-c2ccccc21)C(=O)N[C@@H](CC(C)C)C(=O)N[C@@H](CC(C)C)C(=O)NCc1ccccc1` (HELM PEPTIDE1{[O=C(OCC1c2ccccc2-c2ccccc21)[*:2]].L.L.L.[c1ccc(CN[*:1])cc1]}$$$$V2.0), the values for the pIC50 in data set [3], in data set [4] and in data set [5] were 4.97, 4.91 and below 4.70, respectively.

As to `CC[C@H](C)[C@H](NC(=O)OCC1c2ccccc2-c2ccccc21)C(=O)N[C@@H](CO)C(=O)N[C@@H](CC(C)C)C(=O)NCc1ccccc1` (HELM PEPTIDE1{[O=C(OCC1c2ccccc2-c2ccccc21)[*:2]].I.S.L.[c1ccc(CN[*:1])cc1]}$$$$V2.0), the pIC50 in data set [3], in data set [4] and in data set [5] was below 4.70 each time.

For the compound `CC(C)C[C@H](NC(=O)[C@H](CO)NC(=O)[C@H](C)NC(=O)OCc1ccccc1)C(=O)NCc1ccccc1` (HELM PEPTIDE1{[O=C(OCc1ccccc1)[*:2]].A.S.L.[c1ccc(CN[*:1])cc1]}$$$$V2.0), the pIC50 in data set [3], in data set [4] and in data set [5] was below 4.70 throughout.

For `CC(C)C[C@H](NC(=O)OCc1ccccc1)C(=O)N[C@@H](CC(C)C)C(=O)N[C@@H](CC(C)C)C(=O)NCc1ccccc1` (HELM PEPTIDE1{[O=C(OCc1ccccc1)[*:2]].L.L.L.[c1ccc(CN[*:1])cc1]}$$$$V2.0), the pIC50 in data set [3] is 5.05; in data set [4] it was 5.02; in data set [5], below 4.70.

Consider `CCCCC(NC(=O)OCC1c2ccccc2-c2ccccc21)C(=O)N[C@@H](CO)C(=O)N[C@@H](CC(C)C)C(=O)NCc1ccccc1` (stereo partly drawn) (Fmoc-[ξNle]-Ser-Leu-NHBn), for which the pIC50 in data set [3], in data set [4] and in data set [5] was below 4.70 in each case.

Consider `CC(C)C[C@H](NC(=O)[C@H](CO)NC(=O)[C@@H](NC(=O)OCc1ccccc1)C(C)C)C(=O)NCc1ccccc1` (HELM PEPTIDE1{[O=C(OCc1ccccc1)[*:2]].V.S.L.[c1ccc(CN[*:1])cc1]}$$$$V2.0), for which the pIC50 in data set [3] was 5.02; in data set [4], 5.43; in data set [5], below 4.70.

Take `CC(C)C[C@H](NC(=O)[C@H](CO)NC(=O)[C@H](Cc1ccccc1)NC(=O)OCc1ccccc1)C(=O)NCc1ccccc1`: the results for the pIC50 in data set [3], in data set [4] and in data set [5] were 5.32, 5.66 and 4.76, respectively.

Turning to `CC(C)C[C@H](NC(=O)C1=CCCNC1)C(=O)N[C@@H](CC(C)C)C(=O)N[C@@H](CC(C)C)C(=O)NCc1ccccc1`, the figures for the half-life in data set [1] and in data set [2] were above 6 h and 4.92 h, respectively. The pIC50 in data set [3] is 5.59; in data set [4], 5.85; in data set [5], below 4.70.

Take `CC(C)C[C@H](NC(=O)[C@H](CO)NC(=O)[C@@H](NC(=O)OCC1c2ccccc2-c2ccccc21)C(C)C)C(=O)NCc1ccccc1` (HELM PEPTIDE1{[O=C(OCC1c2ccccc2-c2ccccc21)[*:2]].V.S.L.[c1ccc(CN[*:1])cc1]}$$$$V2.0): the pIC50 in data set [3] is 4.87; in data set [4], 5.23; in data set [5] it was below 4.70.

Consider `CC[C@H](C)[C@H](NC(=O)OCc1ccccc1)C(=O)N[C@@H](CO)C(=O)N[C@@H](CC(C)C)C(=O)NCc1ccccc1` (HELM PEPTIDE1{[O=C(OCc1ccccc1)[*:2]].I.S.L.[c1ccc(CN[*:1])cc1]}$$$$V2.0), for which the pIC50 in data set [3], in data set [4] and in data set [5] was below 4.70 throughout.

On to `CC(C)C[C@H](NC(=O)OCC1c2ccccc2-c2ccccc21)C(=O)N[C@@H](CO)C(=O)N[C@@H](CC(C)C)C(=O)NCc1ccccc1` (HELM PEPTIDE1{[O=C(OCC1c2ccccc2-c2ccccc21)[*:2]].L.S.L.[c1ccc(CN[*:1])cc1]}$$$$V2.0), for which the negative logarithm of the IC50 (pIC50) in data set [3], in data set [4] and in data set [5] was below 4.70 each time.

On to `CC(C)C[C@H](NC(=O)[C@H](CO)NC(=O)[C@H](Cc1ccccc1)NC(=O)OCC1c2ccccc2-c2ccccc21)C(=O)NCc1ccccc1`, for which the figures for the pIC50 in data set [3], in data set [4] and in data set [5] were 4.89, 4.96 and 4.72, respectively.

In general, half-life refers to the time needed for the level to fall by half in the phase considered. Read a low half-life as fast loss. A word on the pIC50: it is the negative decadic logarithm of the IC50, by convention in mol/L.

Values taken from ChEMBL document CHEMBL1149108, “Arecoline tripeptide inhibitors of proteasome” (J Med Chem, 2004).
